IC50 and inhibition in vivo data for 27 molecules are collected here from ChEMBL document CHEMBL1149455, “Structure-activity relationship study of 1,4-dihydropyridine derivatives blocking N-type calcium channels” (Bioorg Med Chem Lett, 2006).

The target of assay [1] is Voltage-dependent N-type calcium channel subunit alpha-1B (Homo sapiens, UniProt Q00975). Put plainly: Inhibitory activity against N-type calcium channel by calcium influx into IMR32 cells. The format is functional, cell-based, IMR-32.
Assay [2] concerns the target Voltage-gated L-type calcium channel (Rattus norvegicus, UniProt P22002+Q02485+P27732). The assay can be described thus: Inhibitory activity against L-type calcium channel in SD rat thoracic aorta by Magnus method. The format is functional, tissue-based. A digest of the protocol:
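Aortic ring held at 2 g resting tension and equilibrated 1 h. It was then exposed to high-K⁺ solution and then Tyrode's solution, 45 min each, and returned to high-K⁺. After maximal contraction, compound was added cumulatively at 90-min intervals to 10⁻⁹, 10⁻⁸, 10⁻⁷ and 10⁻⁶ M. IC50 was derived from inhibition of the K⁺-induced contraction.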

The test system of the next assay is Rattus norvegicus. Put plainly: Analgesic effect in rat following foot-pad injection of formalin at 30 mg/kg, po. Type of assay: functional.

Structures are written as SMILES. Bounds are passed on as bounds.

Voltage-dependent N-type calcium channel subunit alpha-1B, sequence (Q00975 whole entry): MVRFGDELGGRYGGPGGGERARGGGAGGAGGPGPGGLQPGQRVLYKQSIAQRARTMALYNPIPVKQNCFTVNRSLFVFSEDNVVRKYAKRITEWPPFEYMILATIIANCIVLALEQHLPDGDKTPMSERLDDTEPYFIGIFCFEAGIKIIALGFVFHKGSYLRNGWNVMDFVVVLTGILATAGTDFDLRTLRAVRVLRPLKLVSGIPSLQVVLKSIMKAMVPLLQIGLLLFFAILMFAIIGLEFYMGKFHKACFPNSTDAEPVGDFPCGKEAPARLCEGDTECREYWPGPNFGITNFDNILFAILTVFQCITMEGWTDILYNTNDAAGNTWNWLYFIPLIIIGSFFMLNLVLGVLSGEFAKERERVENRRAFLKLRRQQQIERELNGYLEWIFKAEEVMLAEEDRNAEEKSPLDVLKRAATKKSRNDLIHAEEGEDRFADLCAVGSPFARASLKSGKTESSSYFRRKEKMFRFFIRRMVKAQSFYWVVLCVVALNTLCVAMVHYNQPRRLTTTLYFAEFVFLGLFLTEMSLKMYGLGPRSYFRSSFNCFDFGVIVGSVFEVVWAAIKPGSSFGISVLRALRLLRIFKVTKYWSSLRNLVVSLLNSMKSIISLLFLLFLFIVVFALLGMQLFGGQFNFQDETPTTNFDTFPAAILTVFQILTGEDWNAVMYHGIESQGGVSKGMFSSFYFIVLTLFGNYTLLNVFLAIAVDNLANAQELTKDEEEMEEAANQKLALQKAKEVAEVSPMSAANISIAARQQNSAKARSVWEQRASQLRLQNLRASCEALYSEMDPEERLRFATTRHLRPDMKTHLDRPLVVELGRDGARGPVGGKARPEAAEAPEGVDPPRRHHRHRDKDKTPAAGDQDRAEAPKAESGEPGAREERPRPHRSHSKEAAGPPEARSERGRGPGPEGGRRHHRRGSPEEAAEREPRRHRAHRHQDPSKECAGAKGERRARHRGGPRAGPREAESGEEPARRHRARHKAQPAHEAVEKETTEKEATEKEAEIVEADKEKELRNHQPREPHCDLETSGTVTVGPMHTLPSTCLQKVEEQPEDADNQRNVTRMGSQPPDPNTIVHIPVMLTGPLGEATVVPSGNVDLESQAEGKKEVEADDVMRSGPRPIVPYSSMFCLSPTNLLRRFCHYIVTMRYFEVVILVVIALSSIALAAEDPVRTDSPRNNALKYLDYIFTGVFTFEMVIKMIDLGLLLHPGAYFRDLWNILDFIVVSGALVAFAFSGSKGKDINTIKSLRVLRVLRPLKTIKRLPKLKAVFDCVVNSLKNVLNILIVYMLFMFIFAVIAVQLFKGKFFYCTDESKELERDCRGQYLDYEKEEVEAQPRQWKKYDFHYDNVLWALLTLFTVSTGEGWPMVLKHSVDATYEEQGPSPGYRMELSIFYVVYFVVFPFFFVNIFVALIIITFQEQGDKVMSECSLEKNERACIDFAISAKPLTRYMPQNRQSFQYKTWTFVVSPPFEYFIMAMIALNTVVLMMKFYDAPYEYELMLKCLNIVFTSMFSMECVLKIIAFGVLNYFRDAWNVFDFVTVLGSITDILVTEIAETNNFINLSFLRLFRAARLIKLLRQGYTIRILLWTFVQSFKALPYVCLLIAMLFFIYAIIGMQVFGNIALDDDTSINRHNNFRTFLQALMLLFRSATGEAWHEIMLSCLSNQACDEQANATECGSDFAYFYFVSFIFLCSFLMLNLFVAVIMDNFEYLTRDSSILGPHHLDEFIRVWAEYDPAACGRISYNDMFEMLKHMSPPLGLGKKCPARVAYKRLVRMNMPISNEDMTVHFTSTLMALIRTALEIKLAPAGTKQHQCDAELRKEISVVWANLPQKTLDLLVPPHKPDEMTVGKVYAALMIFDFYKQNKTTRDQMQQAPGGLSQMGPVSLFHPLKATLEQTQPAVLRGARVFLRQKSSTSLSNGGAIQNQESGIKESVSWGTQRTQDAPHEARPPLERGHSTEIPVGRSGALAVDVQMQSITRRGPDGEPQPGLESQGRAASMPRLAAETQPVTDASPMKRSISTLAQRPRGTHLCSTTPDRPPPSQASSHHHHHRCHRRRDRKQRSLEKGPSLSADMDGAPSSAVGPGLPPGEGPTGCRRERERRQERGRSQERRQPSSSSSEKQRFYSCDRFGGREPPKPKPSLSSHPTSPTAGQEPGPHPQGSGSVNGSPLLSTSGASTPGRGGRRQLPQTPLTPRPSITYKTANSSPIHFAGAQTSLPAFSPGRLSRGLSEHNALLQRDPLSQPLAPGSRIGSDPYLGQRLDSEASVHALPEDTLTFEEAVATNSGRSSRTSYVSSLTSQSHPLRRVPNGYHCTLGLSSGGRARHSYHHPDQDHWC

Broadly, the IC50 is the point on the concentration scale where inhibition reaches its midpoint. As to `CC1=NC(C)=C(C(=O)O)C(c2cccc(I)c2)/C1=C(\O)OC/C=C/c1ccccc1` (stereo unspecified), the IC50 worked out at 1700 nM in assay [1] and 13 nM in assay [2].
In the same order, the values of `COC(=O)c1cccc(C2C(C(=O)O)=C(C)N=C(C)/C2=C(/O)OC/C=C/c2ccccc2)c1` (stereo unspecified) are 4600 nM and 4400 nM.
In the same order, the values of `CC1=NC(C)=C(C(=O)O)C(c2cccc(Cl)c2)/C1=C(\O)OCCC(c1ccccc1)c1ccccc1` (stereo unspecified) are 1100 nM and 360 nM.
In the same order, the values of `CC1=NC(C)=C(C(=O)O)C(c2cccc(F)c2)/C1=C(\O)OC/C=C/c1ccccc1` (stereo unspecified) are 1300 nM and 20 nM.
Turning to `CC1=NC(C)=C(C(=O)O)C(c2cccc(C(=O)O)c2)/C1=C(\O)OC/C=C/c1ccccc1` (stereo unspecified), the IC50 is 37000 nM in assay [1] and over 10000 nM in assay [2].
In the same order, the values of `CC1=NC(C)=C(C(=O)O)C(c2cccc(Cl)c2)/C1=C(\O)OC/C(C)=C/c1ccccc1` (stereo unspecified) are 680 nM and 2.8 nM.
In the same order, the values of `CC1=C(C(=O)O)C(c2cccc(Cl)c2)C(C(=O)NC/C=C/c2ccccc2)=C(C)N1` (stereo unspecified) are 4500 nM and 850 nM.
In the same order, the values of `CC1=NC(C)=C(C(=O)O)C(c2cccc(Cl)c2)/C1=C(\O)OCc1ccc2ccccc2c1` (stereo unspecified) are 3900 nM and 14 nM.
Turning to `CC1=NC(C)=C(C(=O)O)C(c2cccc(Cl)c2)/C1=C(\O)OC/C=C/C1CCCCC1` (stereo unspecified), the IC50 is 830 nM in assay [1] and 3.7 nM in assay [2].
In the same order, the values of `CC1=NC(C)=C(C(=O)O)C(c2cccc(C)c2)/C1=C(\O)OC/C=C/c1ccccc1` (stereo unspecified) are 1800 nM and 76 nM.
In the same order, the values of `CC1=NC(C)=C(C(=O)O)C(c2cccc(Cl)c2)/C1=C(\O)OC/C=C/c1ccncc1` (stereo unspecified) are 6200 nM and 320 nM.
In the same order, the values of `CC1=NC(C)=C(C(=O)O)C(c2ccccc2)/C1=C(\O)OC/C=C/c1ccccc1` (stereo unspecified) are 2000 nM and 9 nM.
Consider `CC1=NC(C)=C(C(=O)O)C(c2cccc(Cl)c2)/C1=C(\O)OCC(=O)Nc1ccccc1` (stereo unspecified), for which the figures for the IC50 in assay [1] and in assay [2] were 28000 nM and 50 nM, respectively.
In the same order, the values of `CC1=NC(C)=C(C(=O)O)C(c2cccc(Cl)c2)/C1=C(\O)OC/C=C/c1ccc(C)cc1` (stereo unspecified) are 890 nM and 6.8 nM.
Turning to `CC1=NC(C)=C(C(=O)O)C(c2cccnc2)/C1=C(\O)OC/C=C/c1ccccc1` (stereo unspecified), the IC50 in assay [1] came out at 24000 nM; in assay [2], 190 nM.
In the same order, the values of `CC1=NC(C)=C(C(=O)O)C(c2ccccc2[N+](=O)[O-])/C1=C(\O)OC/C=C/c1ccccc1` (stereo unspecified) are 37000 nM and 31 nM.
In the same order, the values of `CC1=NC(C)=C(C(=O)O)C(c2cccc(Br)c2)/C1=C(\O)OC/C=C/c1ccccc1` (stereo unspecified) are 790 nM and 10 nM.
One may read the inhibition in vivo as the share of the control response that was lost under treatment. Low values mean a response near the control, high ones a response far below the control. Regarding `CC1=C(C(=O)O)C(c2cccc(Cl)c2)C(C(=O)OCCC(c2ccccc2)c2ccccc2)=C(C(F)(F)F)N1` (stereo unspecified), the IC50 in assay [1] is 1700 nM; in assay [2], 1800 nM. Moreover, the inhibition in vivo at 30 mg/kg in the assay with Rattus norvegicus stood at 46%.
Turning to `CC1=NC(C)=C(C(=O)O)C(c2cccc(Cl)c2)/C1=C(\O)OCC=C(c1ccccc1)c1ccccc1` (stereo unspecified), the figures for the 50% inhibitory concentration (IC50) in assay [1] and in assay [2] were 3900 nM and 200 nM, respectively.
In the same order, the values of `CC1=NC(C)=C(C(=O)O)C(c2cccc(Cl)c2)/C1=C(\O)OCCC(c1ccccn1)c1ccccn1` (stereo unspecified) are 10000 nM and 1600 nM.
With `CC1=NC(C)=C(C(=O)O)C(c2cccc(Cl)c2)/C1=C(\O)OC/C=C/c1ccccc1` (stereo unspecified), the results for the IC50 in assay [1] and in assay [2] were 1000 nM and 20 nM, respectively.
In the same order, the values of `CC1=NC(C)=C(C(=O)O)C(c2ccsc2)/C1=C(\O)OC/C=C/c1ccccc1` (stereo unspecified) are 2900 nM and 44 nM.
In the same order, the values of `CC1=NC(C)=C(C(=O)O)C(c2ccc([N+](=O)[O-])cc2)/C1=C(\O)OC/C=C/c1ccccc1` (stereo unspecified) are 21000 nM and 1600 nM.
In the same order, the values of `CC1=NC(C)=C(C(=O)O)C(c2cccc(Cl)c2)/C1=C(\O)OC/C=C/c1ccc(Cl)cc1` (stereo unspecified) are 1500 nM and 5.8 nM.
Turning to `CC1=NC(C)=C(C(=O)O)C(c2ccoc2)/C1=C(\O)OC/C=C/c1ccccc1` (stereo unspecified), the figures for the IC50 in assay [1] and in assay [2] were 11000 nM and 130 nM, respectively.
Take `CC1=C(C(=O)O)C(c2cccc([N+](=O)[O-])c2)C(C(=O)OC/C=C/c2ccccc2)=C(C)N1` (stereo unspecified): the IC50 in assay [1] was 3500 nM; in assay [2], 46 nM.
Regarding `COCCOC(=O)C1=C(C)NC(C)=C(C(=O)OC/C=C/c2ccccc2)C1c1cccc([N+](=O)[O-])c1` (stereo unspecified) [CILNIDIPINE], the IC50 in assay [1] came out at 1600 nM; in assay [2], 1.1 nM. Further, in the assay on Rattus norvegicus, the inhibition in vivo at 30 mg/kg is 46%.
